Only some compounds are listed: those with a hit (about 1.9% of all), similar ones and a draw of the others.
CHRM4 antagonist – human M4 muscarinic receptor antagonists, primary screen, CHO cells, Fluo-8 calcium fluorescence; inhibition, % at 3 µM; CHO-hM4 cells, ACh EC80; 0.73% of 360,000 active;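 active = inhibition above its plate's cutoff, the mean inhibition of sample wells plus 3 SD, cut at about 27% in these data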;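 note: 0% = acetylcholine EC80 with DMSO and 100% = DMSO without agonist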
CHRM5 antagonist – human M5 muscarinic receptor antagonists, primary screen, CHO cells, Fluo-8 calcium fluorescence; 0.59% of 360,000 active; Muscarinic acetylcholine receptor M5 (Homo sapiens), P08912; CHO-hM5 cells, ACh EC80; inhibition, % at 3 µM;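 active = inhibition above a per-plate cutoff, the mean of that plate's test compounds plus 3 SD, cut at about 27% in these data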;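 note: 0% = acetylcholine EC80 with DMSO and 100% = DMSO without agonist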
Target sequence (P08912 whole entry, looked up): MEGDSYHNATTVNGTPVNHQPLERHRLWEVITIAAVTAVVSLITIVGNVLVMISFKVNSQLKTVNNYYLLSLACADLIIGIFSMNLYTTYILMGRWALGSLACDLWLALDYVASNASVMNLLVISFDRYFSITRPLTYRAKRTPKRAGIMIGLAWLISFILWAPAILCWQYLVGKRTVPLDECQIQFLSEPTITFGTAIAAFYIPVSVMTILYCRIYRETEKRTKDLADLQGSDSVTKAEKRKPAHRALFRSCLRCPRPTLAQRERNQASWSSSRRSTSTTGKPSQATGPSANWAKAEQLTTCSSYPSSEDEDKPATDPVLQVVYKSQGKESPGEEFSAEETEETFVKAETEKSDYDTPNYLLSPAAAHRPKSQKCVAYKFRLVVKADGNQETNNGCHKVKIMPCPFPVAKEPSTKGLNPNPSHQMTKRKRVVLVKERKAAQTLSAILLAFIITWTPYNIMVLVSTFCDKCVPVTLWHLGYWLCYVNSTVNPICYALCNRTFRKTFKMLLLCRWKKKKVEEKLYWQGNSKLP
CHRM4 agonist – human M4 muscarinic receptor agonists, primary screen, CHO-K1 cells, Fluo-8 calcium fluorescence; Muscarinic acetylcholine receptor M4 (Homo sapiens), P08173; CHO-K1 hM4/Gqi5; vehicle 0%, full acetylcholine response 100%; activation, % at 3 µM; 0.14% of 360,000 active;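 active = activation above the run mean over all test wells plus 3 SD, cut at about 32% in these data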;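 note: peak over basal fluorescence ratio per well then scaled between controls; 0% = DMSO wells and 100% = acetylcholine at EC100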
M4 PAM – human M4 muscarinic receptor positive allosteric modulators, primary screen, CHO-K1 cells, Fluo-8 calcium fluorescence | Muscarinic acetylcholine receptor M4 (Homo sapiens), P08173 | CHO-K1 hM4/Gqi5, ACh EC20; 0% = ACh EC20, 100% = maximal ACh | activation, % at 3 µM | 0.4% of 360,000 active | AID 624126, 2012;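 active = activation above its plate's cutoff, the mean activation of sample wells plus 3 SD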
CHRM5 PAM – human M5 muscarinic receptor positive allosteric modulators, primary screen, CHO-K1 cells, Fluo-8 calcium fluorescence. Muscarinic acetylcholine receptor M5 (Homo sapiens), P08912. CHO-K1 hM5, ACh EC20 PAM; 0% = ACh EC20, 100% = ACh EC100. activation, % at 3 µM. 0.3% of 360,000 active;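 active = activation above the run cutoff, the mean activation of all test compounds plus 3 SD, cut at about 18% in these data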
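System: CHO-K1 hM5 cells. Reagent: acetylcholine, EC20 level. Compound dosing: single dose, 3 µM nominal final test concentration. Timing: Post-acetylcholine fluorescence recording 140 s. Detection: Fluo-8 calcium fluorescence. Read-out: % activation, ACh-normalized. Benchmarks: ACh EC20 and EC100 wells. Repeats: singlicate, one well per test compound.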
CHRM5 agonist – human M5 muscarinic receptor agonists, primary screen, CHO-K1 cells, Fluo-8 calcium fluorescence. Muscarinic acetylcholine receptor M5 (Homo sapiens), P08912. CHO-K1 hM5 cells; 0% DMSO wells, 100% maximal acetylcholine response. activation, % at 3 µM. 0.19% of 360,000 active;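 active = activation above the run's mean over test compounds plus 3 SD, cut at about 23% in these data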;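 note: signal is peak over basal fluorescence ratio across the kinetic read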
* = called active by the depositor.

SMILES	CHRM4 antagonist	CHRM5 antagonist	CHRM4 agonist	M4 PAM	CHRM5 PAM	CHRM5 agonist
O=C(NC1CCCC1)c1ccc2c(c1)N(Cc1ccccc1)CCS2	-14.1	-14.5	3.3	2.2	18.4*	-0.8
O=C(Nc1cccc(NC(=O)c2ccc(-c3cccc(Br)c3)o2)c1)c1ccco1	33.5*	18.9	11.7	-16.5	-10.2	2.0
COc1cc(CCC(=O)OCC(=O)Nc2ncc(Cl)cc2Cl)cc(OC)c1OC	6.3	13.0	1.8	15.5	1.4	-0.7
COc1ccc(C(C(=O)OCCN(C)C)c2ccccc2)cc1 (stereo unspecified)	6.1	22.2	0.7	-9.1	-13.1	-11.6
CCc1ccc(CNC(=O)c2ccc3c(c2)NC(=O)C(N2CCOCC2)S3)cc1 (stereo unspecified)	0.2	-9.9	5.9	5.4	12.7	2.4
COC(C[C@@H]1O[C@H]1C(=O)COCc1ccccc1)OC	-0.8	-0.8	1.8	24.6*	3.7	4.3
COc1ccc(/C=N/N=C2/NC(=O)C(c3ccccc3)S2)c(OC)c1 (stereo unspecified)	1.3	-5.7	-0.2	13.2	18.3*	-7.1
CCC1Sc2ccc(S(=O)(=O)CCC(=O)NCc3ccco3)cc2NC1=O (stereo unspecified)	-3.4	6.0	2.9	-1.6	0.0	-1.0
O=C(NCC1CCCO1)NC1(C(F)(F)F)Oc2ccccc2O1 (stereo unspecified)	3.1	-2.4	0.4	4.5	34.8*	-11.9
C/C(=C\C(=O)Nc1cscc1C)C(=O)O	-3.9	6.9	-0.3	-4.7	-0.3	1.8
NC(=O)c1ccc(N2CCN(S(=O)(=O)c3ccccc3)CC2)c([N+](=O)[O-])c1	19.3	29.4*	16.3	-18.4	-25.9	10.9
O=C(NC1CC1)C1CCN(C2CCN(C(=O)/C=C/c3cccs3)CC2)CC1	0.0	29.3*	2.6	-2.6	28.4*	-1.7
O=C(N/C(=C/c1cccc([N+](=O)[O-])c1)C(=O)N1CCCCC1)c1ccco1	-5.8	32.1*	1.7	-3.7	-9.8	-2.9
CC(C)(CNC(=O)CC1C(=O)NCCN1Cc1cccc(F)c1)N1CCOCC1 (stereo unspecified)	-2.4	2.9	0.3	-2.9	-1.1	-1.0
O=C1C=CC2C3C(=O)N(c4ccccc4)C(=O)C3C1N2Cc1ccccc1 (stereo unspecified)	30.8*	14.1	5.4	-5.1	0.1	3.3
CN(Cc1ccon1)C(=O)c1ccc2nc(Cc3cccc(Cl)c3)oc2c1	-24.9	-24.0	4.6	2.4	19.1*	3.4
C=CCOC(=O)Nc1nc(CCNC(=O)OC(C)(C)C)c(C(=O)O)s1	-0.8	-14.8	1.0	5.3	13.3	4.0
CCOC(=O)c1sc(=S)n(-c2ccccc2)c1C	1.6	15.8	6.1	-6.3	-13.4	-8.2
Cc1cc(C)n2nc(SCc3nnc(SCCCCl)o3)nc2n1	32.0*	6.6	2.2	-14.0	-6.5	-2.5
COc1ccc(NC(=O)Nc2ccc3c(c2)N(C)C(=O)CS3)cc1OC	-10.3	4.1	16.6	-0.7	-13.2	3.1
CCc1ccc(Cn2nnc(C(=O)Nc3cccc(C)c3)c2N)cc1	5.4	3.0	4.2	1.9	-3.0	6.1
Cc1ccccc1C(=O)NC1CCN(C(=O)Nc2ccccc2Cl)CC1	2.4	6.6	0.8	-1.0	5.4	-3.4
O=[N+]([O-])c1ccc(N2CCN(C(=S)NCc3ccc(Cl)cc3)CC2)cc1	19.7	29.1*	13.7	-18.9	-20.4	1.6
O=c1c(/C=N\NS(=O)(=O)c2ccccc2)coc2ccc(Cl)cc12	0.0	35.1*	11.3	-6.8	-10.9	-4.5
COc1cc2[nH]c(C(=O)NCc3ccccc3)cc2c(OC)c1OC	0.4	1.1	0.8	0.1	-1.3	-2.3
SMILES	CHRM4 antagonist	CHRM5 antagonist	CHRM4 agonist	M4 PAM	CHRM5 PAM	CHRM5 agonist
CCOC(=O)c1sc2nc(OCc3cccnc3)cc(C)c2c1N	1.9	-3.3	1.8	31.8*	5.3	-3.3
C[C@@H]1CN([C@@H](C)CO)C(=O)CCCn2nncc2CO[C@H]1CN(C)S(=O)(=O)c1cccc(C#N)c1	3.2	-2.8	0.3	-2.2	-1.1	0.6
CCCN1CCN(C(=O)c2oc3ccccc3c2NC(=O)C2CC2)CC1	-13.3	3.0	-0.8	7.1	-1.0	-5.4
Cn1cnc(S(=O)(=O)N2CCN(c3ccc(Cl)cc3)CC2)c1	-1.1	6.0	18.3	-6.9	-7.7	2.9
COCCNC(=O)c1ccc(C2SCC(=O)N2CCc2ccccc2)cc1 (stereo unspecified)	1.5	13.1	-0.1	1.5	-7.1	-4.3
C=CCC[C@@H](Cc1ccc(F)cc1)C(=O)OC[C@@H]1CCCN1C(=O)[C@H](CC=C)CC(=O)N[C@H](CO)Cc1ccccc1	0.0	8.0	5.6	0.6	-2.9	-1.6
N#CNC(=Nc1cccc(C(F)(F)F)c1)SCc1ccc(C(=O)O)cc1	38.4*	-0.9	0.0	-8.9	1.1	-3.1
CCN(CC)CCNC(=O)c1ccc(NC(=O)C2CCN(c3ncnc4sc(C)c(C)c34)CC2)cc1	57.6*	2.5	80.5*	8.4	-4.5	-7.1
CCN=C(NCC)SC1CC(=O)N(c2cccc(OC)c2)C1=O (stereo unspecified)	27.1*	25.2	17.4	-14.3	-20.4	5.0
Cc1cc(OCC(=O)Nc2ccc(CN3CCCCC3)cc2)ccc1Cl	18.5	19.4	36.3*	-21.3	-15.2	1.7
CC(=O)NS(=O)(=O)c1ccc(NC(=O)c2cc(-c3cccs3)nc3ccccc23)cc1	0.2	13.9	1.9	21.9*	0.0	0.6
COc1cccc(NC(=O)CSCC(=O)O)c1	4.7	2.9	0.1	32.7*	-2.9	1.2
CCCn1c(CN2CCN(C(=O)OCC)CC2)nc2cc(NC(=O)C(C)C)ccc21	-9.4	5.6	2.9	6.8	0.4	-0.7
c1ccc(CN2CCN(C(c3ccccc3)c3ccccc3)CC2)cc1	12.1	8.6	-2.2	-15.1	-25.8	-16.7
COC(=O)[C@]12CCCCC=C1N(Cc1ccc(Cl)cc1Cl)C(=O)[C@H](CC(=O)NCc1cccs1)C2	-11.4	-0.1	1.9	8.6	-1.6	-0.6
O=C(CSc1nccn1-c1ncc(C(F)(F)F)cc1Cl)c1ccc(Br)cc1	-6.5	19.3	1.0	8.2	21.8*	-1.6
Cc1cccc(N2CCN(CC(=O)Nc3ccc(S(=O)(=O)N4CCOCC4)cc3)CC2)c1C	5.9	33.8*	19.2	-6.7	-11.9	3.2
